A selection: hits, their analogues and other compounds. The true share with any hit is near 1.9%.
p-CIP stab down: p/CIP-EGFP fusion destabilizers, primary screen, fluorescence, F442A cells. decrease of EGFP signal, % at 10 µM. 16 h. 290,000 compounds, 0.01% hits;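 active = EGFP signal decrease of at least 30% at 10 µM or well 3 SD below plate mean, unless failing retest; inactive = the rest, including hits failing retest or dose response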
RAM inhibit: inhibitors of the yeast RAM network, primary screen, dse1pr::URA3 reporter, 5-FOA selection; S. cerevisiae dse1pr::URA3 reporter, 5-FOA growth OD615, 2 d; analog-sensitive cbk1-as2 kinase mutant strain; inhibition, % at 50 µM; 190,000 compounds, 1.8% hits; AID 868, 2007;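 active = inhibition above a set limit, 3 SD over mean compound inhibition, cut at about 8.4% in these data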;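 note: inhibition rescues growth on 5-FOA so higher OD means more RAM inhibition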
p47phox inh: p47phox/p22phox peptide binding inhibitors, primary screen, biochemical, uHTS, NADPH oxidase regulatory subunit | fluorescence polarization, 2 h | Neutrophil cytosol factor 1 (Homo sapiens), P14598 | 220,000 compounds, 0.53% hits | inhibition, % at 24.7 µM;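 active = inhibition above about 30%, limit read from the data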
Target sequence (P14598 whole entry, looked up): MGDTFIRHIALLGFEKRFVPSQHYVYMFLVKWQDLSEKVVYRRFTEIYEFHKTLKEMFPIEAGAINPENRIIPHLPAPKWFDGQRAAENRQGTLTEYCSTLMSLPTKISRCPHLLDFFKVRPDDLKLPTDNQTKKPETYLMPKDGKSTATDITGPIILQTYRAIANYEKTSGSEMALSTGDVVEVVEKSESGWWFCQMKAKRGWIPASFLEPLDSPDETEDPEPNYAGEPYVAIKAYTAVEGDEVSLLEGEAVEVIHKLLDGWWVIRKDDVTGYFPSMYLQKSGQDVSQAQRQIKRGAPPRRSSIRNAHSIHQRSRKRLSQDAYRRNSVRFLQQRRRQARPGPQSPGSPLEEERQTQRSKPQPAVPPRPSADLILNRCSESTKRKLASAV
Dynein cargo inh: inhibitors of GR-EGFP nuclear translocation, primary screen, dynein cargo transport inhibitor project, imaging, high-content, 3617.4 mouse cells | test concentration mostly 20 µM; stimulated with dexamethasone, 1 µM; active compounds read low | z-score, hits read low | 220,000 compounds, 0.47% hits | AID 1381, 2008;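 active = plate z-score of nuclear minus cytoplasmic receptor signal below a set negative limit, without overly bright fluorescence or cell loss, cut at about -3.5 in these data, passing the limit was not always enough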;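 note: z-score of nuclear minus cytoplasmic ring GR-EGFP intensity difference per well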
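Schedule: 48 h induction, then 1 h compound, then 30 min agonist, 37 °C. Buffer or medium: tetracycline-free induction medium containing charcoal-stripped FBS. Reagent: 1.0 µM final dexamethasone stimulus. Evaluation: nuclear versus cytoplasmic GR-EGFP signal, averaged per well. Signal: high-content fluorescence imaging after fixation.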
Each line names hits and unclear results; the compound was inactive in the other large screens.

Cc1cccnc1NC(=S)Nc1ccc(Br)cc1Cl	RAM inhibit 8.5
c1ccc(-c2cc(-c3nnc4n3N=C(c3ccc5ccccc5c3)CS4)[nH]n2)cc1	p47phox inh 45
CCN(CC)c1c([N+](=O)[O-])c(=O)n(C)c2ccccc12	none
NS(=O)(=O)c1cccc(NC(=O)c2ccno2)c1	none (no result: RAM inhibit, p47phox inh, Dynein cargo inh)
COc1ccc(-c2csc(NC(=O)C3COc4ccccc4O3)n2)cc1OC (stereo not drawn)	RAM inhibit 10.2
O=C(C(Sc1ccccc1)c1ccc(Br)cc1)N1CCOCC1 (stereo not drawn)	none
CCN(CC)S(=O)(=O)c1ccc(NC(=O)COC(=O)CNS(=O)(=O)/C=C/c2ccccc2)cc1	RAM inhibit 8.4
O=C(O)CCCn1c(O)c(C=C2N=c3ccccc3=N2)sc1=S	none (no result: RAM inhibit)
CCn1ccnc1CN(C)Cc1cn(-c2cc(C)ccc2C)nc1-c1ccccc1	none
COc1ccccc1-c1cc(C(F)(F)F)nc(S(=O)(=O)CCCC(=O)Nc2cccnc2Cl)n1	Dynein cargo inh -4.42
CCOc1ccc(N2C(=O)c3ccc(C(=O)OCC(=O)N(CC)C4CCS(=O)(=O)C4)cc3C2=O)cc1 (stereo not drawn)	p47phox inh 43.9
NC(=S)NN=C1c2ccccc2-c2ccccc21	none (no result: RAM inhibit, p47phox inh, Dynein cargo inh)
CCOc1ccc2nc(SCC(=O)Nc3nonc3C)[nH]c2c1	RAM inhibit 9.1
Cc1cc2c(C)nc(N/N=C/c3ccc([N+](=O)[O-])cc3)nc2o1	p47phox inh 44
CCOC(=O)COc1cc(-n2c(=S)[nH]c3cc(OC)c(OC)cc3c2=O)c(Cl)cc1Cl	p47phox inh 37.4
Cc1nn(C)c(C)c1S(=O)(=O)NCCc1ccc(Cl)cc1	none (no result: RAM inhibit, p47phox inh, Dynein cargo inh)
O=C(Nc1c2c(nn1-c1ccccc1)CS(=O)(=O)C2)c1cc2ccccc2o1	none (no result: RAM inhibit, p47phox inh, Dynein cargo inh)
Cc1cc(C)cc(Oc2ccccc2CO)c1	p47phox inh 33
CC(C)(C)c1csc(NC(=O)C2COc3ccccc3O2)n1 (stereo not drawn)	none (no result: RAM inhibit, p47phox inh, Dynein cargo inh)
COc1ccc(OC)c2c1C(=O)C(Cl)=C(Cl)C2=O	p47phox inh 90, Dynein cargo inh -5.4 (no result: RAM inhibit)
NC(=O)c1nsc(C(=O)N(CCc2ccccc2)C(C(=O)NC2CCCC2)c2ccco2)c1N (stereo not drawn)	RAM inhibit 8.7
O=C(O)c1cccc2c1C(=O)c1ccccc1-2	none (no result: RAM inhibit)
CCCCOC(=O)c1ccc(NC(=O)CSC2=Nc3ccccc3C3CC=NN23)cc1 (stereo not drawn)	RAM inhibit 8.4
Nc1c(C(=O)Nc2ccccc2)sc2nc(-c3ccco3)ccc12	RAM inhibit 11
C=CCn1c(SCc2ccccc2)nc2scc(-c3ccc(C)o3)c2c1=O	RAM inhibit 10.9
CCCCCCCCCCCCCCCCn1cc[n+](C)c1	p47phox inh 102
CS(=O)(=O)N(CC(=O)Nc1ccccc1Br)Cc1ccccc1	none (no result: RAM inhibit, p47phox inh, Dynein cargo inh)
Cc1cccc(Cn2cc(/C=C/[N+](=O)[O-])c3ccccc32)c1	RAM inhibit 11.3
Cc1cccc(-c2nnc(SCCOc3ccc4c(C)cc(=O)oc4c3)o2)c1	none
O=C(/C=C/c1ccc(Cl)cc1)N1CCN(c2c(Cl)cccc2[N+](=O)[O-])CC1	none
COc1cccc(CN2CC(C(=O)NCCc3ccccc3C(F)(F)F)CCC2=O)c1 (stereo not drawn)	none (no result: RAM inhibit, p47phox inh, Dynein cargo inh)
Cc1nc(NC(=O)C23CC4CC(CC(C4)C2)C3)sc1Cc1ccc2c(c1)OCO2	none
CC(C)NC(=NCc1ccc(Cl)cc1Cl)Nc1ccccc1	none (no result: RAM inhibit, p47phox inh, Dynein cargo inh)
CCOc1ccccc1/C=C(\C#N)C1=CCCC1	none (no result: RAM inhibit, p47phox inh, Dynein cargo inh)
Cc1cccc(Sc2ccc([N+](=O)[O-])cc2[N+](=O)[O-])n1	none
CCOCC(=O)Nc1c(C(=O)N2CCN(c3ncccn3)CC2)oc2ccccc12	none (no result: RAM inhibit, p47phox inh, Dynein cargo inh)
Cc1ccccc1CN1CCC(CNC(=O)C2CCCN(c3ncnc4c3nc3n4CCCCC3)C2)CC1 (stereo not drawn)	none (no result: RAM inhibit, p47phox inh, Dynein cargo inh)
Cc1cc(C)n(C(=O)CNC(=O)Cc2ccccc2)n1	none
CCC(=O)Nc1ccc2ccccc2c1	none
Cc1nn(Cc2ccccc2)c(C)c1C(=O)NCCN1C(=O)S/C(=C\c2ccccc2)C1=O	p47phox inh 30.2
O=C1N/C(=C/c2ccc(N3CCOCC3)o2)C(=O)N1c1ccccc1	Dynein cargo inh -6.2
CCOC(=O)Cc1csc(NC(=O)C(NC(=O)C2CCC(C)CC2)C(C)C)n1 (stereo not drawn)	none (no result: RAM inhibit, p47phox inh, Dynein cargo inh)
CN1/C(=C\C=C2/SC(=S)N(CC(=O)O)C2=O)C(C)(C)c2ccccc21	RAM inhibit 9.1
COc1ccc(-n2c(C)c(C(C)=O)c3cc(OCC(N)=O)ccc32)cc1	RAM inhibit 8.8
COc1ccc(/C=C/C(=O)NC(=S)Nc2ccc(Br)cn2)cc1	none (no result: RAM inhibit, p47phox inh, Dynein cargo inh)
COc1ccc(C(=O)/C=C/c2ccc(OC3CSC3)cc2)cc1OC	RAM inhibit 8.6
C#CCNC(=O)C1=C[C@H](c2csc3ccccc23)C[C@H](OCc2ccc(CO)cc2)O1	RAM inhibit 8.5
N=C(N)SCc1nc2ccccc2c(=O)n1-c1ccccc1Cl	none
CCOC(=O)c1sc(NC(=S)NC(=O)c2ccccc2)c(C(=O)OCC)c1C	none
Fc1ccc(/C=N/NC(=S)Nc2ccc(Cl)cc2)cc1F	none
O=C(c1cc2cc(F)ccc2[nH]1)N1CCN(C(=O)c2ccco2)CC1	none (no result: RAM inhibit, p47phox inh, Dynein cargo inh)
COc1ccc(CCNC(=O)c2cc(-c3ccc(Cl)c(Cl)c3)oc2C)cc1	none
COC(=O)c1cc(S(=O)(=O)NCCN2CCOCC2)cn1C	none (no result: RAM inhibit, p47phox inh, Dynein cargo inh)
CN(C)c1ccc(/C=c2\sc3nc(-c4ccccc4)nn3c2=O)cc1	p47phox inh 41.6
Cc1ccc(OCc2nnc(SCC(=O)c3ccccc3)n2-c2ccccc2)cc1	RAM inhibit 9.4
Cc1cc(C)nc(SCCC(=O)Nc2ccccc2)n1	p47phox inh 88.0
CCOC(=O)c1csc(NC(=O)c2ccc(S(=O)(=O)N(C)C)cc2)n1	none
O=C(NC(c1ccccc1)c1ccccc1)c1cccc(S(=O)(=O)NCc2ccccc2)c1	RAM inhibit 8.6
C=CCN(c1cccc(C(F)(F)F)c1)S(=O)(=O)c1cccc(C(=O)OCC(=O)Nc2ccccc2)c1	RAM inhibit 9.0
COC(=O)c1ccc2c(=O)n(CC3CCCO3)c(SCC(=O)Nc3ccc(OC)cc3OC)nc2c1 (stereo not drawn)	p47phox inh 30.8 (no result: RAM inhibit)
Clc1ccc(CCNc2ncnc3c2nnn3Cc2ccccc2)cc1	none (no result: RAM inhibit, p47phox inh, Dynein cargo inh)
CCCC(=O)Nc1cc(=O)n(C)c(=O)n1C	p47phox inh 60
COC(=O)CCC(=O)c1oc2ccccc2c1NC(=O)CCCN1C(=O)c2ccccc2C1=O	RAM inhibit 8.9
Cc1cccc([C@@H]2[C@@H]3C(=O)N(Cc4ccccc4)C(=O)[C@@H]3[C@]3(Cc4ccc(Cl)cc4)C(=O)N(c4ccc(Br)cc4)C(=O)N23)c1	none (no result: RAM inhibit, p47phox inh, Dynein cargo inh)
Cc1cc(C(=O)CCl)c(C)n1CCc1ccc(F)cc1	none
COc1ccc(-n2nnnc2SCC(N)=O)cc1	none
Cn1c(=O)c2ncn(CC(=O)Nc3nc(-c4ccc(Cl)cc4)cs3)c2n(C)c1=O	none
C=CCc1cccc(/C=N/NC(=O)CNc2ccccc2)c1O	none
COc1cc(NCCCCCCCN)c2ncccc2c1	p47phox inh 34
